# Source: PubChem (Broad Institute)
# KDM4C inh = inhibitors of human demethylase GASC-1 KDM4C. Q9H3R0. GST-KDM4C 2-372, H3K9me3 peptide, LANCE TR-FRET. inhibition, % at 12.5 µM. 0.15% of 96,000 active. AID 720574;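 active = mean replicate inhibition above about 25%, with at least 55% of replicates also reaching it, limit read from the data, passing the limit was not always enough; inconclusive = only one of those two conditions met; inactive = neither condition met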
#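 Material: GST-tagged GASC-1 (JMJD2C) catalytic fragment, aa 2-372. Input: enzyme final amount 10 nM. Medium: HEPES buffer, pH 7.5, plus ascorbate. Reagent: H3K9me3 peptide substrate, Fe(II), 2-oxoglutarate. Doses: single dose. Times: reaction 30 min RT, detection step 1 h RT. Measured by: LANCE TR-FRET. Evaluation: Fall in 671/618 emission ratio as inhibition.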
# T cruzi growth = inhibitors of T. cruzi proliferation. inhibition, % at 8.34 µM. T. cruzi beta-gal in NIH3T3, GalScreen luminescence, 90 h. 5.9% of 77,000 active;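 active = mean inhibition above about 93%, with at least 55% of replicates each passing it, limit read from the data, passing the limit was not always enough; inconclusive = only one of those two conditions holds; inactive = neither condition holds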
# Pf Dd2 growth = inhibitors of Plasmodium falciparum Dd2 growth. P. falciparum Dd2 growth, SYBR Green, 72 h; hits give low values. activity change, % at 10 µM. 2.3% of 94,000 active. AID 1159554; in the data active = activity change below about -80%; inconclusive = no clear call, values can overlap the other calls
# IDH1 mut inh = blocks human IDH1 R132H reductase activity; O75874; diaphorase/resazurin fluorescence, 60 min; inhibition, % at 10 µM; 0.18% of 70,000 active; AID 624101; in the data active = inhibition above about 34%; inconclusive = no clear call, values can overlap the other calls; inactive = below about 11%;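 note: 0% = DMSO and 100% = no enzyme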
# Target sequence (O75874 whole entry R132H): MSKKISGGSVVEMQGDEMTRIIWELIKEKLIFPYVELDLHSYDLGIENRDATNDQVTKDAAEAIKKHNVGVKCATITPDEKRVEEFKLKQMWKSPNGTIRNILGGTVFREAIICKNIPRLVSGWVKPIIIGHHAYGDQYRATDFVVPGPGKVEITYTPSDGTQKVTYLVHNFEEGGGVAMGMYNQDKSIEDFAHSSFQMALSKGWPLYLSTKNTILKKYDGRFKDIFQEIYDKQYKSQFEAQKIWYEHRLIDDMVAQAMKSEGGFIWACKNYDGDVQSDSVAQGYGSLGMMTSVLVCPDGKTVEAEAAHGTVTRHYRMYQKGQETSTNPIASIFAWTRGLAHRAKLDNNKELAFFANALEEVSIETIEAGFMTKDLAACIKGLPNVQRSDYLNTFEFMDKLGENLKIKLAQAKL
# * hit, by the source's call; u = inconclusive; x = not tested or not shown; ! = a repeat was not active. Most compounds without a hit are left out; they make up all but 5.8% or so of the library.
SMILES,KDM4C inh,T cruzi growth,Pf Dd2 growth,IDH1 mut inh
C[C@@H]1CN([C@@H](C)CO)C(=O)c2cc(NC(=O)c3ccncc3)ccc2O[C@H]1CN(C)Cc1ccc(Oc2ccccc2)cc1,-1,1,-7,0
Cc1ccc(S(=O)(=O)Nc2ccc3c(c2)C(=O)N([C@@H](C)CO)C[C@@H](C)[C@@H](CN(C)C(=O)Nc2ccc(C(F)(F)F)cc2)OCCCC[C@H](C)O3)cc1,1,87,-82*,x
C[C@@H]1CCCCO[C@H](CN(C)Cc2ccc(C(F)(F)F)cc2)[C@@H](C)CN([C@@H](C)CO)C(=O)c2cc(NC(=O)Nc3ccc4c(c3)OCO4)ccc2O1,-1,78,-81*,x
CCCN(C)C[C@H]1OCCCC[C@@H](C)Oc2ccc(NC(=O)Cc3ccccc3)cc2C(=O)N([C@@H](C)CO)C[C@H]1C,-1,23,-86*,-2
C[C@@H]1CN([C@@H](C)CO)C(=O)c2cc(-c3ccccc3)cnc2O[C@@H]1CN(C)C(=O)Cc1ccccc1,0,-133,0,0
COc1ccc(S(=O)(=O)Nc2ccc3c(c2)C(=O)N([C@H](C)CO)C[C@@H](C)[C@H](CN(C)Cc2ccc(Cl)c(Cl)c2)OCCCC[C@@H](C)O3)cc1,0,23,-91*,x
N#C[C@H]1[C@@H](c2ccc(C#CCC3CCCC3)cc2)[C@H](CO)N1C(=O)CN1CCOCC1,-1,90,-28,x
CN(C)CC(=O)N[C@H]1CC[C@H](CCn2cc(CN(C)C)nn2)O[C@H]1CO,92*,60,1,101*
COc1ccc2c3c(n(C)c2c1)[C@@H](CO)N(CC1CCOCC1)CC31CCN(C(=O)Nc2ccccc2)CC1,0,x,-83*,x
CCCN1[C@H](CO)[C@H](c2ccc(C3=CCCC3)cc2)[C@H]1CN(C(C)=O)C1CCCC1,0,x,-95*,x
CNC(=O)C[C@H]1CC[C@@H]2[C@@H](COc3ccc(NC(=O)Nc4cccc(Cl)c4)cc3C(=O)N2C)O1,1,-2,3,x
C/C=C/c1ccccc1[C@H]1[C@@H](C#N)N(C(=O)NC2CCCCC2)[C@H]1CO,-2,x,-5,x
C[C@@H]1CN([C@H](C)CO)S(=O)(=O)c2ccc(-c3ccncc3)cc2O[C@@H]1CN(C)C(=O)c1ccc2c(c1)OCO2,-1,55,-6,0
C[C@H](CO)N1C[C@H](C)[C@H](CN(C)S(=O)(=O)c2cccs2)OCCCC[C@H](C)Oc2ccc(NS(=O)(=O)c3cn(C)cn3)cc2C1=O,1,x,-10,-1
Cc1ccc(S(=O)(=O)Nc2ccc3c(c2)C(=O)N([C@@H](C)CO)C[C@@H](C)[C@@H](CN(C)Cc2ccc(C(F)(F)F)cc2)OCCCC[C@H](C)O3)cc1,0,x,-81*,1
CO[C@@H]1CN(C)C(=O)c2ccc(NC(=O)c3ccc(-c4ccccc4)cc3)cc2OC[C@@H](C)NC[C@@H]1C,-2,x,-86*,x
Cc1ccc(-c2csc3ncnc(SCC(=O)Nc4ccc(S(N)(=O)=O)cc4)c23)cc1,x,x,x,0
COCC(=O)Nc1ccc2c(c1)[C@H]1C[C@H](CC(=O)NCCN3CCCCC3)O[C@@H](CO)[C@H]1O2,-2,1,16,0
COc1ccc(NC(=O)N2CCC3(CC2)CN(CC2CC2)[C@H](CO)c2c3c3ccc(OC)cc3n2C)cc1,0,x,-85*,x
O=C(CSc1nnnn1-c1ccccc1F)Nc1ccc(Br)cc1,x,x,x,0
C[C@@H]1CN([C@@H](C)CO)C(=O)c2cc(NC(=O)Nc3cccc4ccccc34)ccc2O[C@@H](C)CCCCO[C@@H]1CN(C)S(=O)(=O)c1ccc(F)cc1,0,30,-83*,-3
C[C@H](O)C#Cc1ccc2c(c1)O[C@@H](CN(C)CC1CCOCC1)[C@@H](C)CN([C@@H](C)CO)S2(=O)=O,0,53,-8,x
COc1ccccc1C#Cc1ccc([C@@H]2[C@@H](C#N)N(C(=O)C3CCCC3)[C@H]2CO)cc1,-1,x,-88*,x
C[C@@H]1CN([C@H](C)CO)C(=O)c2cccc(NC(=O)CCCCCC(=O)Nc3ccccc3N)c2O[C@@H]1CN(C)Cc1ccc(Oc2ccccc2)cc1,1,x,-91*,0
C[C@@H]1CCCCO[C@H](CN(C)CC2CCCCC2)[C@@H](C)CN([C@H](C)CO)C(=O)c2cc(NC(=O)Cc3ccccc3)ccc2O1,3,44,-84*,x
SMILES,KDM4C inh,T cruzi growth,Pf Dd2 growth,IDH1 mut inh
O=C(c1ccc(F)cc1)N1CCCCN2[C@H](CO)[C@H](c3ccc(/C=C/c4ccccc4)cc3)[C@H]2C1,-1,61,-46,x
C[C@@H]1CCCCO[C@H](CN(C)C(=O)Nc2ccc(C(F)(F)F)cc2)[C@H](C)CN([C@@H](C)CO)C(=O)c2cc(NC(=O)C3CCCCC3)ccc2O1,0,94,-83*,x
Cc1ccc(NC(=O)CC2NC3CCCCC3NC2=O)cc1C (configuration not stated),x,x,x,0
COc1ccc2c3c(n(C)c2c1)[C@@H](CO)N(C(=O)c1ccc(F)cc1)CC31CCN(C(=O)Nc2ccc(F)cc2)CC1,0,x,-87*,x
O=C(NCC[C@@H]1CC[C@H](NS(=O)(=O)c2cccc(F)c2)[C@H](CO)O1)C1CCCC1,36*,x,-17,48*
COc1ccccc1C#Cc1ccc2c(c1)O[C@@H](CN(C)C)[C@@H](C)CN([C@@H](C)CO)S2(=O)=O,-1,x,-64,0
COc1ccc2c3c(n(C)c2c1)[C@@H](CO)N(C(C)=O)CC31CCN(C(=O)Nc2ccc(F)cc2)CC1,-1,x,-83*,x
COc1ccc2c3c(n(C)c2c1)[C@H](CO)N(Cc1ccccc1F)CC31CCN(CC2CC2)CC1,2,x,-90*,x
CC(=O)N1CC[C@@H]2[C@@H](CO)Nc3ccc(C#Cc4ccccc4F)cc3[C@@H]21,-2,81,-83*,x
O=C(C[C@@H]1CC[C@@H](NC(=O)Cc2cccnc2)[C@@H](CO)O1)Nc1ccccc1,0,x,56,x
CCCNC(=O)N1CC2(C1)CN(C(=O)NC(C)C)[C@@H](CO)c1c2c2ccc(OC)cc2n1C,x,x,32,x
COc1cccc(-c2ccc3c(c2)O[C@@H](CN(C)Cc2ccncc2)[C@@H](C)CN([C@H](C)CO)S3(=O)=O)c1,42*,x,-1,5
COc1ccc(S(=O)(=O)N(C)C[C@H]2Oc3c(NC(=O)Nc4ccccc4)cccc3C(=O)N([C@@H](C)CO)C[C@H]2C)cc1,2,47,-90*,1
COc1cccc(S(=O)(=O)N2CCC3(CC2)CN[C@@H](CO)c2[nH]c4cc(OC)ccc4c23)c1,18,x,-92*,x
C/C=C/c1ccc([C@H]2[C@@H](CO)N(C(C)=O)C23CN(C(=O)c2ccccc2)C3)cc1,1,x,2,x
O=C(Nc1ccccc1F)N1CC(=O)N2[C@H](CO)[C@@H](c3ccc(-c4ccccc4)cc3)[C@H]2C1,-1,x,-84*,x
CSc1nc(SCC(=O)N(c2ccccc2)c2ccccc2)c2c3c(sc2n1)CCC3,x,x,x,1
CS(=O)(=O)N(CC(=O)Nc1cccc2ccccc12)c1ccc(I)cc1,x,x,x,0
CN1CCN(c2ccccc2NC(=O)COc2ccc([N+](=O)[O-])cc2)CC1,x,x,x,0
